Results gathered from unrelated publications.
Read-out: cell growth or viability

CCn1c2ccccc2c2cc(C3CC(c4cc5ccccc5oc4=O)=NN3c3ccccc3)ccc21 (stereo not drawn) — IC50 (NRK-52E; MTT; 24 h): 103 µM
COc1cc2c(Oc3ccc(NC(=O)C4(C(=O)Nc5ccc(F)cc5)CC4)cc3F)ccnc2cc1OCCCN1CCOCC1 — IC50 (Rh18; 72 h): 0.31 µM
FC(F)(F)c1ccc(C(c2c[nH]c3ccccc23)c2c[nH]c3ccccc23)cc1 — IC50 (KG-1; 48 h): 15 µM
CCn1c2ccccc2c2cc(C3CC(c4cc5c(ccc6ccccc65)oc4=O)=NN3c3cccc(Cl)c3)ccc21 (stereo not drawn) — IC50 (NRK-52E; MTT; 24 h): 57.1 µM
COCCCOC(=O)[C@]1(C)CC[C@]2(C)CC[C@]3(C)C4=CC=C5C(=CC(=O)C(O)=C5C)[C@]4(C)CC[C@@]3(C)[C@@H]2C1 — IC50 (Bel-7402; MTT; 48 h): 0.81 µM
O=C(O)/C=C/c1ccc(C(c2c[nH]c3ccccc23)c2c[nH]c3ccccc23)s1 — IC50 (KG-1; 48 h): > 20 µM
CC1=C(O)C(=O)C=C2C1=CC=C1[C@@]2(C)CC[C@@]2(C)[C@@H]3C[C@](C)(C(=O)OCCCn4ccc5ccccc54)CC[C@]3(C)CC[C@]12C — IC50 (Bel-7402; MTT; 48 h): 5.42 µM
COc1cc(N2CCC(N3CCN(C)CC3)CC2)ccc1Nc1ncc(Cl)c(Nc2ccccc2S(=O)(=O)C(C)C)n1 — IC50 (Rh18; 72 h): 0.27 µM
Cn1cc(C(c2cccc(/C=C/C(=O)O)c2)c2cn(C)c3ccccc23)c2ccccc21 — IC50 (KG-1; 48 h): > 20 µM
CCCON(Cc1ccc(C(=O)NO)cc1)C(=O)Nc1ccc(N(C)C)cc1 — IC50 (MOLM-13; ATP luminescence; 72 h): 7.19 µM
CCn1c2ccccc2c2cc(/C=C/C(=O)c3cc4c(ccc5ccccc54)oc3=O)ccc21 — IC50 (NRK-52E; MTT; 24 h): 82.7 µM
CC1=C(O)C(=O)C=C2C1=CC=C1[C@@]2(C)CC[C@@]2(C)[C@@H]3C[C@](C)(C(=O)OCCCCO)CC[C@]3(C)CC[C@]12C — IC50 (Bel-7402; MTT; 48 h): 0.63 µM
CCn1c2ccccc2c2cc(C3CC(c4cc5c(ccc6ccccc65)oc4=O)=NN3c3ccc(C)cc3)ccc21 (stereo not drawn) — IC50 (NRK-52E; MTT; 24 h): 79.9 µM
CC1=C(O)C(=O)C=C2C1=CC=C1[C@@]2(C)CC[C@@]2(C)[C@@H]3C[C@](C)(C(=O)OCCCCCO)CC[C@]3(C)CC[C@]12C — IC50 (Bel-7402; MTT; 48 h): 0.59 µM
CC(C)n1cc(C(c2ccc(/C=C/C(=O)O)s2)c2cn(C(C)C)c3ccccc23)c2ccccc21 — IC50 (KG-1; 48 h): > 5 µM
CC1=C(O)C(=O)C=C2C1=CC=C1[C@@]2(C)CC[C@@]2(C)[C@@H]3C[C@](C)(C(=O)OCCO)CC[C@]3(C)CC[C@]12C — IC50 (Bel-7402; MTT; 48 h): 0.68 µM
Nc1ncc(-c2cnn(C3CCNCC3)c2)cc1-c1nnc(CC2CC2)o1 — IC50 (MOLM-13; trypan blue; 72 h): 0.184 µM
CCn1c2ccccc2c2cc(C3CC(c4cc5ccccc5oc4=O)=NN3c3ccc(C)cc3)ccc21 (stereo not drawn) — IC50 (NRK-52E; MTT; 24 h): 83.2 µM
CC1=C(O)C(=O)C=C2C1=CC=C1[C@@]2(C)CC[C@@]2(C)[C@@H]3C[C@](C)(C(=O)OCCCCCCO)CC[C@]3(C)CC[C@]12C — IC50 (Bel-7402; MTT; 48 h): 1.22 µM
Cc1[nH]c(/C=C2\C(=O)Nc3ccc(S(=O)(=O)N(C)c4cccc(Cl)c4)cc32)c(C)c1C(=O)N1CCN(C)CC1 — IC50 (Rh18; 72 h): 4.07 µM
CC1=C(O)C(=O)C=C2C1=CC=C1[C@@]2(C)CC[C@@]2(C)[C@@H]3C[C@](C)(C(=O)OCCCCCCCO)CC[C@]3(C)CC[C@]12C — IC50 (Bel-7402; MTT; 48 h): 0.74 µM
CCn1c2ccccc2c2cc(C3CC(c4cc5c(ccc6ccccc65)oc4=O)=NN3C(N)=O)ccc21 (stereo not drawn) — IC50 (NRK-52E; MTT; 24 h): 59.1 µM
CC(C)[C@H](N)C(=O)N1CCC[C@H]1B(O)O — IC50 (MOLM-13; ATP luminescence; 48 h): 0.12 µM
CCn1c2ccccc2c2cc(C3CC(c4cc5cccc(OC)c5oc4=O)=NN3c3ccc(C)cc3)ccc21 (stereo not drawn) — IC50 (NRK-52E; MTT; 24 h): 52 µM
O=C(O)/C=C/c1cccc(C(c2c[nH]c3ccccc23)c2c[nH]c3ccccc23)c1 — IC50 (KG-1; 48 h): > 20 µM
CC(C)C[C@H](NC(=O)[C@H](Cc1ccccc1)NC(=O)c1cnccn1)B(O)O — IC50 (NCI-H1573; ATP luminescence): 0.029 µM
Cn1cc(C(c2ccc(C(=O)O)cc2)c2cn(C)c3ccccc23)c2ccccc21 — IC50 (KG-1; 48 h): > 20 µM
COc1cc(Nc2nccc(-c3cnn4nc(OC)ccc34)n2)cc(C(F)(F)F)c1 — IC50 (NCI-H1573; ATP luminescence): 0.63 µM
Cc1cccc2c(C(c3ccc(/C=C/C(=O)O)s3)c3c[nH]c4c(C)cccc34)c[nH]c12 — IC50 (KG-1; 48 h): > 5 µM
CCn1c2ccccc2c2cc(C3CC(c4cc5ccccc5oc4=O)=NN3C(C)=O)ccc21 (stereo not drawn) — IC50 (NRK-52E; MTT; 24 h): 116 µM
